Test results published in ChEMBL document CHEMBL1828507, “Novel diarylpyridinones, diarylpyridazinones and diarylphthalazinones as potential HIV-1 nonnucleoside reverse transcriptase inhibitors (NNRTIs)” (Bioorg Med Chem, 2011).

What was measured:
[1] = tested on: Human immunodeficiency virus 1; experiment: Antiviral activity against wild type HIV1 BaL in human TZM-b1 cells after 48 hrs by luciferase assay; assay type: functional, organism-based; conditions: Human immunodeficiency virus 1, BaL, TZM-b1, 48 h
In short: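 Infected with 200 TCID₅₀ HIV-1 BaL, then 48 h culture and luciferase readout. Inhibition relative to untreated controls; EC50 by nonlinear regression. Triplicate wells, at least two independent experiments.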

[2] = Selectivity index, ratio of CC50 for human TZM-bl cells to EC50 for wild type HIV1 BaL; assay type: toxicity, cell-based; conditions: read-out: Ratio CC50/EC50
In short: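 SI taken as CC50/EC50. CC50 from a 48 h WST-1 viability assay (A450) in TZM-bl cells. EC50 from a 48 h luciferase readout in TZM-bl cells infected with 200 TCID₅₀ HIV-1 BaL after a 30 min compound pre-incubation with DEAE dextran. Both values by nonlinear regression.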

[3] = target: Human immunodeficiency virus type 1 reverse transcriptase (Human immunodeficiency virus 1, UniProt Q72547); experiment: Inhibition of wild type HIV1 reverse transcriptase
[4] = tested on: Human immunodeficiency virus 1; experiment: Ratio of TMC120 EC50 to compound EC50 for wild type HIV1 BaL infected in human TZM-b1 cells; assay type: functional
[5] = Cytotoxicity against human TZM-b1 cells infected with wild type HIV1 BaL after 48 hrs using formazan dye by WST1 assay; assay type: cell-based; conditions: TZM-bl cells infected with wild type HIV1 BaL
In short: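 WST-1 reagent added, and absorbance at 450 nm read after 90 min. Viability relative to untreated controls; CC50 by nonlinear regression. Three replicate wells, at least two independent experiments.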

[6] = tested on: Human immunodeficiency virus 1; experiment: Antiviral activity against HIV1 VI829 expressing reverse transcriptase Y181C mutant infected in human TZM-bl cells after 48 hrs by luciferase assay; assay type: functional, organism-based; conditions: Human immunodeficiency virus 1, VI829, TZM-bl
[7] = tested on: Human immunodeficiency virus 1; experiment: Antiviral activity against HIV1 BaL expressing reverse transcriptase V106A mutant infected in human TZM-bl cells after 48 hrs by luciferase assay; assay type: functional, organism-based; conditions: Human immunodeficiency virus 1, BaL
[8] = tested on: Human immunodeficiency virus 1; experiment: Ratio of EC50 for HIV1 VI829 expressing reverse transcriptase Y181C mutant infected in human TZM-b1 cells to EC50 for wild type HIV1 VI829 in human TZM-b1 cells; assay type: functional
[9] = tested on: Human immunodeficiency virus 1; experiment: Antiviral activity against wild type HIV1 VI829 infected in human TZM-b1 cells after 48 hrs by luciferase assay; assay type: functional, organism-based; conditions: Human immunodeficiency virus 1, VI829, TZM-b1, 48 h
[10] = tested on: Human immunodeficiency virus 1; experiment: Ratio of EC50 for HIV1 BaL expressing reverse transcriptase V106A mutant infected in human TZM-bl cells to EC50 for wild type HIV1 BaL in human TZM-bl cells; assay type: functional

Row | SMILES | EC50 [1] | selectivity ratio [2] | CC50 at 48 h [5] | further results
1 | N#Cc1ccc(Nc2ccc(=O)n(Nc3ccc(C#N)cc3)c2)cc1 | > 10 µM | – | – | –
2 | Cc1cc(C)c(Nc2ccc(=O)n(Nc3ccc(C(F)(F)F)cc3)n2)c(C)c1 | > 10 µM | – | – | –
3 | Cc1cc(C)c(Nc2ccc(=O)n(Nc3cccc(C#N)c3)n2)c(C)c1 | > 10 µM | < 1 | 5.04 µM | –
4 | Cc1cc(C)c(Oc2ccc(=O)n(Nc3ccc(C#N)cc3)n2)c(C)c1 | 0.69 µM | 29 | 19.9 µM | EC50 [6]: > 10 µM; EC50 [7]: 1.12 µM; Ratio EC50 [8]: >64; IC50 [3]: 100 µM; EC50 [9]: 0.16 µM; Ratio EC50 [10]: 2
5 | Cc1cc(C)c(Oc2ccc(=O)n(Nc3cccc(C#N)c3)n2)c(C)c1 | > 10 µM | – | – | –
6 | Cc1cccc(C)c1Oc1ccc(=O)n(Nc2ccc(F)cc2)n1 | > 10 µM | – | – | –
7 | Cc1cccc(C)c1Oc1ccc(=O)n(Nc2cccc(C#N)c2)n1 | > 10 µM | – | – | –
8 | Cc1cccc(C)c1Oc1ccc(=O)n(Nc2ccccc2)n1 | > 10 µM | – | – | –
9 | Cc1cc(C#N)cc(C)c1Oc1ccc(=O)n(Nc2cccc(C#N)c2)n1 | > 10 µM | – | – | –
10 | Cc1cc(Cl)cc(C)c1Oc1ccc(=O)n(Nc2ccc(C#N)cc2)n1 | 0.6 µM | 23 | 14.1 µM | EC50 [6]: > 10 µM; EC50 [7]: 4.55 µM; Ratio EC50 [8]: >20; EC50 [9]: 0.5 µM; Ratio EC50 [10]: 8
11 | Cc1cc(Br)cc(C)c1Oc1ccc(=O)n(Nc2ccc(C#N)cc2)n1 | 0.64 µM | > 193 | > 100 µM | EC50 [6]: > 10 µM; EC50 [7]: 2.97 µM; Ratio EC50 [8]: >29; EC50 [9]: 0.34 µM; Ratio EC50 [10]: 5
12 | Cc1cc(C)c(Nc2ccc(=O)n(Nc3ccc(C#N)cc3)c2)c(C)c1 | > 10 µM | – | – | IC50 [3]: 760 µM
13 | Cc1cc(C)c(Nc2ccc(=O)n(Nc3ccc(C(F)(F)F)cc3)c2)c(C)c1 | > 10 µM | – | – | –
14 | Cc1cc(C)c(Nc2ccc(=O)n(Nc3cccc(C#N)c3)c2)c(C)c1 | > 10 µM | – | – | –
15 | Cc1cc(C)c(Nc2ccnc(Nc3ccc(C#N)cc3)n2)c(C)c1 [DAPIVIRINE] | 0.002 µM | 1440 | 2.88 µM | EC50 [6]: 0.0108 µM; EC50 [7]: 0.0025 µM; Ratio EC50 [8]: 5.4; IC50 [3]: 2.5 µM; EC50 [9]: 0.002 µM; Ratio EC50 [10]: 1.3

Further lines, with some results ahead:

Row | EC50 [1] | SMILES | selectivity ratio [2] | CC50 at 48 h [5] | further results
16 | > 10 µM | Cc1cc(C)c(Nc2ccc(=O)n(Nc3ccccc3)c2)c(C)c1 | – | – | –
17 | > 10 µM | N#Cc1ccc(Nn2cc(Nc3ccccc3)ccc2=O)cc1 | – | – | –
18 | > 10 µM | O=c1ccc(Nc2ccccc2)cn1Nc1ccccc1 | – | – | –
19 | 1.37 µM | Cc1cc(C)c(Nc2ccc(=O)n(Nc3ccc(C#N)cc3)n2)c(C)c1 | > 69 | > 100 µM | IC50 [3]: 547 µM; Ratio EC50 [4]: 700
20 | 10 µM | Cc1cc(C)c(Oc2ccc(=O)n(Nc3ccc(C(F)(F)F)cc3)n2)c(C)c1 | 2.1 | 21.2 µM | –
21 | 9.64 µM | Cc1cc(C)c(Oc2ccc(=O)n(Nc3ccc(F)cc3)n2)c(C)c1 | 2.4 | 23.5 µM | –
22 | 3.95 µM | Cc1cc(C)c(Oc2ccc(=O)n(Nc3ccc(Cl)cc3)n2)c(C)c1 | 5.6 | 22.3 µM | –
23 | 7.63 µM | Cc1cccc(C)c1Oc1ccc(=O)n(Nc2ccc(C#N)cc2)n1 | > 13 | > 100 µM | –
24 | 1.75 µM | Cc1cc(C#N)cc(C)c1Oc1ccc(=O)n(Nc2ccc(C#N)cc2)n1 | 14 | 24.7 µM | –
25 | > 5 µM | Cc1cc(Cl)cc(C)c1Oc1ccc(=O)n(Nc2cccc(C#N)c2)n1 | – | – | –
26 | 3.19 µM | Cc1cc(Br)cc(C)c1Oc1ccc(=O)n(Nc2ccc(Cl)cc2)n1 | 20 | 63.5 µM | –
27 | 1.39 µM | Cc1cc(C)c(Oc2nn(Nc3ccc(C#N)cc3)c(=O)c3ccccc23)c(C)c1 | 43.3 | 60.4 µM | IC50 [3]: 928 µM
28 | 3.6 µM | Cc1cc(Cl)cc(C)c1Oc1nn(Nc2ccc(C#N)cc2)c(=O)c2ccccc12 | 14.2 | 51.2 µM | –
29 | 10 µM | Cc1cc(Cl)cc(C)c1Oc1nn(Nc2ccc(Cl)cc2)c(=O)c2ccccc12 | – | – | –
